Measurements as given in ChEMBL document CHEMBL1833842, “1,3-Dihydro-2H-indol-2-ones derivatives: design, synthesis, in vitro antibacterial, antifungal and antitubercular study” (2011).
In brackets after ≈: the same amount, converted by molar mass.

How the values were obtained:
[1] = tested on: Mycobacterium tuberculosis; test: Antituberculosis activity against 5 x 10^4 inoculum per tube Mycobacterium tuberculosis H37Rv after 24 hrs by Lowenstein-Jensen method; type: functional
How it was run: (§1)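 Conventional Lowenstein-Jensen method. Compound dilutions were made from a DMSO stock and added to liquid L-J medium, which was sterilized by inspissation. Tubes were incubated 24 h at 37 °C, then streaked with H37Rv (5 × 10⁴ bacilli per tube) harvested into 0.85% saline. Growth was checked at 12, 22 and 28 days at 37 °C against medium-only controls. MIC was the concentration giving no colonies or <20 colonies.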

[2] = tested on: Aspergillus clavatus; test: Antifungal activity against 10^8 CFU/mL Aspergillus clavatus MTCC 1323 by broth microdilution method; type: functional
How it was run: (§2)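 Fungal MTCC cultures came from IMTECH Chandigarh. Mueller-Hinton broth served as growth and dilution medium, with DMSO as diluent. Inoculum was set to 10⁸ CFU/mL by turbidity. Serial dilutions from a 2000 stock gave a primary screen at 500, 250 and 125, followed by a secondary dilution series for actives. MIC was the lowest concentration inhibiting growth.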

[3] = tested on: Aspergillus niger; test: Antifungal activity against 10^8 CFU/mL Aspergillus niger MTCC 282 by broth microdilution method; type: functional; how it was run: as §2
[4] = tested on: Candida albicans; test: Antifungal activity against 10^8 CFU/mL Candida albicans MTCC 227 by broth microdilution method; type: functional; how it was run: as §2
[5] = tested on: Bacillus subtilis; test: Antibacterial activity against 10^8 CFU/mL Bacillus subtilis MTCC 441 by broth microdilution method; type: functional
How it was run: (§3)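 MTCC bacterial strains from IMTECH Chandigarh were grown in Mueller-Hinton broth, which was also used to dilute the compounds. Inoculum was turbidity-adjusted to 10⁸ CFU/mL, and DMSO served as diluent. Compounds from a 2000 stock were screened first at 500, 250 and 125; actives were retested in a second dilution series. Tubes were incubated overnight at 37 °C, and MIC was the lowest concentration with no visible growth. Clear tubes were subcultured overnight at 37 °C to tell bacteriostatic from bactericidal.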

[6] = tested on: Streptococcus pyogenes; test: Antibacterial activity against 10^8 CFU/mL Streptococcus pyogenes MTCC 442 by broth microdilution method; type: functional; how it was run: as §3
[7] = tested on: Staphylococcus aureus; test: Antibacterial activity against 10^8 CFU/mL Staphylococcus aureus MTCC 96 by broth microdilution method; type: functional; how it was run: as §3
[8] = tested on: Salmonella typhi; test: Antibacterial activity against 10^8 CFU/mL Salmonella typhi MTCC 98 by broth microdilution method; type: functional, Salmonella enterica subsp. enterica serovar Typhi
How it was run: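 Broth microdilution in Mueller-Hinton broth with MTCC strains, inoculum adjusted by turbidity to 10⁸ CFU/mL. Compounds were diluted from DMSO. Primary screen used 500, 250 and 125 concentrations, and actives were serially diluted further. Tubes were incubated overnight at 37 °C. MIC was the lowest concentration with no visible growth. Clear tubes were subcultured overnight at 37 °C to judge bacteriostatic versus bactericidal.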

[9] = tested on: Klebsiella pneumoniae; test: Antibacterial activity against 10^8 CFU/mL Klebsiella pneumoniae MTCC 109 by broth microdilution method; type: functional; how it was run: as §3
[10] = tested on: Escherichia coli; test: Antibacterial activity against 10^8 CFU/mL Escherichia coli MTCC 443 by broth microdilution method; type: functional; how it was run: as §3
[11] = tested on: Pseudomonas aeruginosa; test: Antibacterial activity against 10^8 CFU/mL Pseudomonas aeruginosa MTCC 1688 by broth microdilution method; type: functional; how it was run: as §3
[12] = tested on: Mycobacterium tuberculosis; test: Antituberculosis activity against 5 x 10^4 inoculum per tube Mycobacterium tuberculosis H37Rv assessed as growth inhibition at 500 ug/mL incubated for 24 hrs measured after 28 days; type: functional; details: read-out: GI; how it was run: as §1
[13] = tested on: Mycobacterium tuberculosis; test: Antituberculosis activity against 5 x 10^4 bacilli per tube Mycobacterium tuberculosis H37Rv assessed as growth inhibition at 40 ug/mL incubated for 24 hrs measured after 28 days; type: functional; details: read-out: GI; how it was run: as §1
[14] = tested on: Mycobacterium tuberculosis; test: Antituberculosis activity against 5 x 10^4 bacilli per tube Mycobacterium tuberculosis H37Rv assessed as growth inhibition at 0.20 ug/mL incubated for 24 hrs measured after 28 days; type: functional; details: read-out: GI; how it was run: as §1
[15] = tested on: Mycobacterium tuberculosis; test: Antituberculosis activity against 5 x 10^4 bacilli per tube Mycobacterium tuberculosis H37Rv assessed as growth inhibition at 1000 ug/mL incubated for 24 hrs measured after 28 days; type: functional; details: read-out: GI; how it was run: as §1
[16] = tested on: Mycobacterium tuberculosis; test: Antituberculosis activity against 5 x 10^4 bacilli per tube Mycobacterium tuberculosis H37Rv assessed as growth inhibition at 250 ug/mL incubated for 24 hrs measured after 28 days; type: functional; details: read-out: GI; how it was run: as §1

| Molecule | MIC [1] | MIC [2] | MIC [3] | MIC [4] | MIC99 [5] | MIC99 [6] | MIC99 [7] | MIC99 ([8]; Salmonella enterica) | MIC99 [9] | MIC99 [10] | MIC99 [11] | inhibition of growth at 500 µg/mL [12] | MIC99 ([8]; Salmonella enterica subsp. enterica serovar Typhi) | inhibition of growth at 40 µg/mL [13] | inhibition of growth at 0.2 µg/mL [14] | inhibition of growth at 1000 µg/mL [15] | inhibition of growth at 250 µg/mL [16] |
| --- | --- | --- | --- | --- | --- | --- | --- | --- | --- | --- | --- | --- | --- | --- | --- | --- | --- |
| CC1=C(c2nnc(/N=C3\C(=O)Nc4ccccc43)s2)C(c2ccccc2)NC(=S)N1 (stereo not drawn) | 500 µg/mL (≈ 1160 µM) | 500 µg/mL (≈ 1160 µM) | 500 µg/mL (≈ 1160 µM) | > 1000 µg/mL | 200 µg/mL (≈ 462 µM) | 200 µg/mL (≈ 462 µM) | 200 µg/mL (≈ 462 µM) | 200 µg/mL (≈ 462 µM) | 200 µg/mL (≈ 462 µM) | 500 µg/mL (≈ 1160 µM) | 200 µg/mL (≈ 462 µM) | 98% |  |  |  |  |  |
| GENTAMICIN |  |  |  |  | 0.5 µg/mL | 0.5 µg/mL | 0.25 µg/mL |  | 0.05 µg/mL | 0.05 µg/mL | 1 µg/mL |  | 1 µg/mL |  |  |  |  |
| O=C(N[C@H](CO)[C@H](O)c1ccc([N+](=O)[O-])cc1)C(Cl)Cl [CHLORAMPHENICOL] |  |  |  |  | 50 µg/mL (≈ 155 µM) | 50 µg/mL (≈ 155 µM) | 50 µg/mL (≈ 155 µM) | 50 µg/mL (≈ 155 µM) | 50 µg/mL (≈ 155 µM) | 50 µg/mL (≈ 155 µM) | 50 µg/mL (≈ 155 µM) |  |  |  |  |  |  |
| CCn1cc(C(=O)O)c(=O)c2cc(F)c(N3CCNCC3)cc21 [NORFLOXACIN] |  |  |  |  | 10 µg/mL (≈ 31.3 µM) | 10 µg/mL (≈ 31.3 µM) | 10 µg/mL (≈ 31.3 µM) | 10 µg/mL (≈ 31.3 µM) | 10 µg/mL (≈ 31.3 µM) | 10 µg/mL (≈ 31.3 µM) | 10 µg/mL (≈ 31.3 µM) |  |  |  |  |  |  |
| NYSTATIN |  | 100 µg/mL | 100 µg/mL | 100 µg/mL |  |  |  |  |  |  |  |  |  |  |  |  |  |
| CO[C@H]1/C=C/O[C@@]2(C)Oc3c(C)c(O)c4c(O)c(c(/C=N/N5CCN(C)CC5)c(O)c4c3C2=O)NC(=O)/C(C)=C\C=C\[C@H](C)[C@H](O)[C@@H](C)[C@@H](O)[C@@H](C)[C@H](OC(C)=O)[C@@H]1C [RIFAMPIN] | 40 µg/mL (≈ 48.6 µM) |  |  |  |  |  |  |  |  |  |  |  |  | 98% |  |  |  |
| NNC(=O)c1ccncc1 [ISONIAZID] | 0.2 µg/mL (≈ 1.46 µM) |  |  |  |  |  |  |  |  |  |  |  |  |  | 99% |  |  |
| CC1=C(c2nnc(/N=C3\C(=O)Nc4ccc(I)cc43)s2)C(c2ccccc2)NC(=S)N1 (stereo not drawn) | 1000 µg/mL (≈ 1790 µM) | > 1000 µg/mL | > 1000 µg/mL | > 1000 µg/mL | 200 µg/mL (≈ 358 µM) | 200 µg/mL (≈ 358 µM) | 200 µg/mL (≈ 358 µM) | 250 µg/mL (≈ 448 µM) | 200 µg/mL (≈ 358 µM) | 250 µg/mL (≈ 448 µM) | 250 µg/mL (≈ 448 µM) |  |  |  |  | 98% |  |
| CC1=C(c2nnc(/N=C3\C(=O)Nc4ccc(Br)cc43)s2)C(c2ccccc2)NC(=O)N1 (stereo not drawn) | 500 µg/mL (≈ 1010 µM) | > 1000 µg/mL | 500 µg/mL (≈ 1010 µM) | 500 µg/mL (≈ 1010 µM) | 100 µg/mL (≈ 202 µM) | 100 µg/mL (≈ 202 µM) | 100 µg/mL (≈ 202 µM) | 250 µg/mL (≈ 505 µM) | 200 µg/mL (≈ 404 µM) | 250 µg/mL (≈ 505 µM) | 250 µg/mL (≈ 505 µM) | 98% |  |  |  |  |  |
| CC1=C(c2nnc(/N=C3\C(=O)Nc4ccc(I)cc43)s2)C(c2ccccc2)NC(=O)N1 (stereo not drawn) | 1000 µg/mL (≈ 1840 µM) | > 1000 µg/mL | > 1000 µg/mL | > 1000 µg/mL | 250 µg/mL (≈ 461 µM) | 200 µg/mL (≈ 369 µM) | 250 µg/mL (≈ 461 µM) | 250 µg/mL (≈ 461 µM) | 250 µg/mL (≈ 461 µM) | 250 µg/mL (≈ 461 µM) | 250 µg/mL (≈ 461 µM) |  |  |  |  | 98% |  |
| CC1=C(c2nnc(/N=C3\C(=O)Nc4ccc(Br)cc43)s2)C(c2ccccc2)NC(=S)N1 (stereo not drawn) | 250 µg/mL (≈ 489 µM) | 500 µg/mL (≈ 978 µM) | 500 µg/mL (≈ 978 µM) | 500 µg/mL (≈ 978 µM) | 100 µg/mL (≈ 196 µM) | 100 µg/mL (≈ 196 µM) | 100 µg/mL (≈ 196 µM) | 250 µg/mL (≈ 489 µM) | 200 µg/mL (≈ 391 µM) | 200 µg/mL (≈ 391 µM) | 200 µg/mL (≈ 391 µM) |  |  |  |  |  | 98% |
